# Compound activity (PubChem)
# This is a sample that favours compounds with a hit; in the whole collection about 4.8% have one here.
# NALP1 inh: inhibitors of NALP1 inflammasome in yeast; S. cerevisiae NALP1/ASC/caspase-1 growth, X-gal OD620, 72 h; inhibition, % at 10 µM; 280,000 tested, 0.61% active; in the data active = inhibition mostly above about 24%, no sharp cut-off; inactive = mostly below about 32%
# ALR H2O2 inh: blocks human ALR sulfhydryl oxidase activity | P55789 | 290,000 tested, 3.8% active | purified ALR, DTT oxidation, H2O2 HRP-luminol luminescence | inhibition, % (test concentration not listed);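 active = mean replicate inhibition above about 79%, with every replicate also reaching it, limit read from the data; inconclusive = only one of the two criteria met; inactive = mean below limit and not every replicate reaching it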
# Target sequence (P55789 whole entry, looked up): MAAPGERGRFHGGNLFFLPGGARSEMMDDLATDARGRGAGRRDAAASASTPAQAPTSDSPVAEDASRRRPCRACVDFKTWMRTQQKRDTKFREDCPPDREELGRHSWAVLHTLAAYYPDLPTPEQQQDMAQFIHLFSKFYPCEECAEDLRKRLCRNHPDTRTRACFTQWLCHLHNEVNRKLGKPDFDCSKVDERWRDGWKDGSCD
# NALP3 yeast inh: blocks the NALP3 inflammasome reconstituted in yeast. Yeast reconstituted NLRP3/ASC/caspase-1, beta-gal luminescence, 24 h. inhibition, % at 10 µM. 330,000 tested, 0.39% active. AID 2825;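 active = inhibition of 50% or more; inactive = inhibition below 50%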
# ATG4B inh: inhibitors of human ATG4B cysteine protease | Q9Y4P1 | ATG4B cleavage of LC3-PLA2, NBD-HPC fluorescence, 1 h | inhibition, % at 8.33 µM | 340,000 tested, 0.51% active | AID 504462; in the data active = inhibition above about 40%
# Target sequence (Q9Y4P1 whole entry, looked up): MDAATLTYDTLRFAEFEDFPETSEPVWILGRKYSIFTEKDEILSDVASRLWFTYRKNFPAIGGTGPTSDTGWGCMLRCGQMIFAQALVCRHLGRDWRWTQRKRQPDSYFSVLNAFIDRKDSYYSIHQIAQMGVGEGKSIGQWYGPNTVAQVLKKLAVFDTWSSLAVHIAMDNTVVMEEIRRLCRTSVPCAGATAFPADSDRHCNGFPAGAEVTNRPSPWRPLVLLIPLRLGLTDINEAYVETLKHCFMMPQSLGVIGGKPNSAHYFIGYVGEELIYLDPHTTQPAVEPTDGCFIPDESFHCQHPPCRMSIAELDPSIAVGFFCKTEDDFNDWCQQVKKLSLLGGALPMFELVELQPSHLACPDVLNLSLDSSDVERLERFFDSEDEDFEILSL
# Calb FLC: affects C. albicans growth with fluconazole | C. albicans CaCi-2 + fluconazole, Alamar Blue growth, 48 h | growth inhibition, % (concentration not given with the values) | 300,000 tested, 0.57% active;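 active = growth inhibition above about 58% in most replicates, limit read from the data, passing the limit was not always enough; inconclusive = exactly half the replicates above a set limit; inactive = most replicates below a set limit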;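 also: all wells also contain fluconazole at 8 µg/ml as a sub-toxic cotreatment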
# UCH37 inh: blocks the human deubiquitinase UCH37; Q9Y5K5; purified proteasome/UCH37, Ub-AMC cleavage fluorescence; inhibition, % (test concentration not listed); 330,000 tested, 0.33% active; AID 588478;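 active = mean inhibition over replicate wells above about 20%, limit read from the data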
#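 Schedule: 30 min plus 25 min, room temperature / Material: human UCH37 within purified proteasomes / Technique: AMC fluorescence intensity at 355/460 nm / Buffer or medium: pH 7.4 Tris-HCl (50 mM) with ovalbumin, ATP-MgCl2, DTT / Controls: wells without proteasome as full block, compound-free enzyme plus substrate as uninhibited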
# Hits are given with their value; 0 = inactive; ? = inconclusive; - = no result given.
SMILES,NALP1 inh,ALR H2O2 inh,NALP3 yeast inh,ATG4B inh,Calb FLC,UCH37 inh
CCCN(CC1CC1)C(=S)Nc1ccc(Oc2ccccc2)cc1,61.2,0,0,0,0,0
COc1ccc(/C=C(\C#N)C(=O)NC(C)c2ccccc2)cc1O (stereo not given),0,87,0,0,0,0
COCCN(C(=O)COC(=O)CSc1ccccc1)c1c(N)n(Cc2ccccc2)c(=O)[nH]c1=O,-,-,0,0,0,0
Cc1ccc(-c2n[nH]c(=S)n2N=Cc2cccs2)cc1,-,-,-,-,-,0
Cc1ccc(OCCCCN(C)Cc2ccccc2)c(Br)c1,51.3,0,0,0,0,0
Cc1cc(SCc2ccccc2Cl)nc(=O)[nH]1,0,94,0,0,0,0
CC(=O)c1ccc(NC(=O)/C(C#N)=C/c2ccncc2)cc1,0,98,0,0,0,0
Cc1c(C(=O)Nc2ccccc2)csc1-c1ccccc1,0,0,0,0,0,0
C=CCNC(=O)c1onc(CSc2cc(C)cc(C)c2)c1C(=O)O,0,0,0,0,0,0
CC(=NNC(=O)c1cc(O)ccc1O)c1cccc(NC(=O)c2cccc(Cl)c2)c1,-,-,-,-,-,0
COc1ccc(-c2nc(CSCC(=O)NCCC3=CCCCC3)c(C)o2)cc1OC,0,100,0,0,0,0
COc1ccc(-c2nc(CSCC(=O)N3CCc4ccccc43)c(C)o2)cc1OC,0,99,0,0,0,0
COc1ccc(NC(=O)CSc2nnc(-c3cccnc3)o2)c(OC)c1,-,98.5,0,0,0,0
Cc1c(N=Cc2ccncc2)c(=O)n(-c2ccccc2)n1C,0,0,0,0,0,0
O=C(NN=Cc1c[nH]c2c1ccc1ccccc12)c1ccc([N+](=O)[O-])cc1,-,-,-,-,-,0
O=C(NCc1cccnc1)c1sc2cc(Cl)ccc2c1Cl,0,0,0,0,0,0
COC(=O)CSc1[nH]c2ccccc2c1[N+](=O)[O-],-,100,0,0,0,0
Cc1ccc(-c2ccc(C=Nn3cnnc3)o2)cc1Cl,-,-,-,-,-,0
CCc1cc2c(=O)n(Cc3ccco3)c(SCC(=O)NCC3CCCO3)nc2s1 (stereo not given),0,0,0,0,0,0
Cc1oc(-c2ccc(Cl)cc2)nc1CS(=O)CC(=O)NCCCN1CC(C)CC(C)C1 (stereo not given),0,0,0,0,0,0
Cc1cc(=O)[nH]c(N=C(N)Nc2ccc3c(c2)OCCO3)n1,-,-,-,-,-,0
CCCCN1CC(O)=C(c2nc(-c3ccc(Cl)cc3)cs2)C1=N,0,0,0,0,0,0
Cc1cc(C(=O)C(=O)O)c(C)n1-c1ccc(Cl)c(Cl)c1,0,95.4,0,0,0,0
C/C(C=NNc1ncc(C)c(=O)[nH]1)=C\c1ccccc1,-,-,-,-,-,0
Cc1ccc(NC(=S)N(CCN(C)C)Cc2cc3cc(C)ccc3[nH]c2=O)cc1,18,0,0,0,0,0
SMILES,NALP1 inh,ALR H2O2 inh,NALP3 yeast inh,ATG4B inh,Calb FLC,UCH37 inh
COc1ccc(Nc2c(-c3ccc(C)cc3)nc3cnccn23)cc1,0,99,0,0,0,0
COc1ccc(NC(=S)NNc2ccc(S(=O)(=O)Nc3ccccc3C(=O)O)cc2[N+](=O)[O-])cc1,0,99.4,0,0,0,0
O=S(=O)(Nc1ccc(Nc2ccccc2)cc1)c1ccc(F)cc1,-,98,0,0,0,0
CC(C)OCCCNC(=O)c1cccs1,0,0,0,0,0,0
COc1cc(C=NNC(=O)c2ccncc2)ccc1OC(=O)c1cc(OC)c(OC)c(OC)c1,-,-,-,-,-,0
NC(=O)c1c(NC(=O)c2ccncc2)sc2c1CCCCCC2,0,0,0,0,0,0
CCc1ccc(-c2nc(CS(=O)CC(=O)NCc3ccco3)c(C)o2)cc1 (stereo not given),0,99,0,0,0,0
Cc1ccc(C(=O)Nc2cccc(-c3cn4ccccc4n3)c2)cc1,0,0,0,0,94,0
CC(=O)c1cccc(-c2ccc3c(=O)[nH]c(Nc4ccccc4)cc3c2)c1,-,0,0,0,0,31.1
Cc1ccc([N+](=O)[O-])cc1N,0,0,0,0,0,0
O=C(/C=C/c1cccc(Cl)c1)c1ccc([N+](=O)[O-])o1,-,0,0,0,88,0
CC(=O)N(/N=C1\Sc2ccccc2C1=O)c1ccccc1,0,-,-,0,-,-
Cc1ccnc(SCC(=O)Nc2sccc2C#N)n1,0,0,0,0,0,0
O=C(CCC(=O)c1cccs1)Nc1ccc(N2CCCCC2)cc1,0,90,0,0,0,0
CCC1CCC(N2CCN(c3cccc(OC)c3)CC2)CC1 (stereo not given),0,0,0,0,0,0
COc1ccc(OCC(=O)NN=C/C(C)=C/c2ccco2)c(Br)c1,-,-,-,-,-,0
Cc1cccc2nc(-c3ccco3)c(Nc3ccc4c(c3)OCO4)n12,0,99,0,0,0,0
COCCCN1C(=O)C(=O)/C(=C(/O)c2ccc(OC)cc2)C12C(=O)N(C)c1ccccc12 (stereo not given),39,0,0,0,0,0
CC(C)(C)c1csc(NC(=O)Cc2ccc(S(=O)(=O)N3CCOCC3)s2)n1,-,-,0,0,0,0
COC(=O)c1ccc(C2Nc3ccc(C(C)=NNC(=O)C(OC)c4ccccc4)cc3C3C=CCC32)cc1 (stereo not given),-,-,-,-,-,0
O=C(c1cc(=O)c2ccccc2o1)N1CCCc2ccccc21,0,0,0,0,0,0
COc1cccc(C=NNC(=O)C2=NNC(=O)C2C)c1O (stereo not given),-,-,-,-,-,0
CCOC(=O)c1ccc(NC(=O)CSc2nc3c(c(=O)n2-c2ccccc2OC)SCC3)cc1,-,99,0,0,0,0
CCC(C)=NNc1nc(-c2cc3cccc(OC)c3oc2=O)cs1,-,-,-,-,-,0
Cc1csc(/C(=N/OC(=O)c2ccco2)C(N)=O)n1,-,97,0,0,0,-
SMILES,NALP1 inh,ALR H2O2 inh,NALP3 yeast inh,ATG4B inh,Calb FLC,UCH37 inh
NC(=O)c1ccc(C(=O)NN=Cc2cccc(Oc3ccccc3)c2)cc1,-,-,-,-,-,0
CSc1nc(C)cc(SCC(=O)NN=Cc2ccccc2)n1,-,-,-,-,-,0
O=C(CNC(=O)c1cccs1)N/N=C/c1ccco1,29,0,0,0,0,-
O=C(NC1CCCCCCC1)C1CCCN(S(=O)(=O)c2cnc[nH]2)C1 (stereo not given),0,95,0,0,0,0
CCC(Sc1nc(-c2cccc(OC)c2)c(C#N)c(=O)[nH]1)C(=O)Nc1nnc(C(C)C)s1 (stereo not given),0,0,0,0,0,0
O=c1c2ccccc2nc(/C=C/c2ccc([N+](=O)[O-])o2)n1CCCO,0,0,0,0,108,0
O=C(Nc1nc(-c2ccccn2)cs1)c1cc(Cl)ccc1[N+](=O)[O-],0,0,0,0,0,0
O=C(Nc1nc2c(F)cccc2s1)C1CC1,0,0,0,0,0,0
O=C(NN=Cc1cccc(O)c1)C(=O)N1CCCCCC1,-,-,-,-,-,0
O=c1oc(-c2ccc(F)cc2)nc2ccsc12,0,83,0,0,0,0
Cc1sc2nc(CSCC(=O)Nc3ccc(C(F)(F)F)cc3)[nH]c(=O)c2c1C,-,-,0,0,-,0
CN(C)CCCNC(=O)c1ccccn1,0,0,0,0,0,0
CCCOc1ccc(C=NNC(=O)C(C)Sc2ccccn2)cc1OCC (stereo not given),-,-,-,-,-,0
CCCC(=O)Nc1ccc(N2CCCCC2)cc1,0,82,0,0,0,0
COc1cc(C=NNc2ccc(C(F)(F)F)cn2)cc(OC)c1O,-,-,-,-,-,0
